# Data reported in ChEMBL document CHEMBL3286193, “Discovery of a series of 2,5-diaminopyrimidine covalent irreversible inhibitors of Bruton's tyrosine kinase with in vivo antitumor activity” (J Med Chem, 2014).
# pIC50: −log10 of the molar value. Calls of active or inactive are those of the source. The calls are words filed in the database; no cut-off is given here.
# How the values were obtained:
# [1] = biological target: T1, Tyrosine-protein kinase BTK (Homo sapiens, UniProt Q06187); assay: Inhibition of Btk (unknown origin) after 1 hr by HTRF assay
# T1 sequence (Q06187 whole entry): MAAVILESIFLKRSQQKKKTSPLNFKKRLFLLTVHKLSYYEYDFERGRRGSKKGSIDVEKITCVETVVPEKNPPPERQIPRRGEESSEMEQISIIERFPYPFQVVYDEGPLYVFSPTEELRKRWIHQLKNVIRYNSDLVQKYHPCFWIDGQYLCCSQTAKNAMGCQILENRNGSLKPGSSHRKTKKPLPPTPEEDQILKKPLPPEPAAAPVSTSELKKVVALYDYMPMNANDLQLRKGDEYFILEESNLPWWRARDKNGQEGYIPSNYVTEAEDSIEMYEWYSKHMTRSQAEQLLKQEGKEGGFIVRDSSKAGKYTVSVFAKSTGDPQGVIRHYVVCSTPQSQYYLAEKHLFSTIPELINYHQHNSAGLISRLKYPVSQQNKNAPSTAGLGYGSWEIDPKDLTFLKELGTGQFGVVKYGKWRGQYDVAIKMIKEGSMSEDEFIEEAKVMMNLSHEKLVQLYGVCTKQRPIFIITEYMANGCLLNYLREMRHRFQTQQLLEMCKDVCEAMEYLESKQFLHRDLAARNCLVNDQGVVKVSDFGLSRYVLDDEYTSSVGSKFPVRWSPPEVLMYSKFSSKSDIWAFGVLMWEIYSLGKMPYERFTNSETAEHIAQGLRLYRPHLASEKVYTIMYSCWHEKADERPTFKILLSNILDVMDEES
# Outline: (§1)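 Recombinant kinases tested by HTRF KinEase protocol. Enzyme preincubated with inhibitor for a fixed 10 min. IC50 values are means of duplicates.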
# [2] = Cytotoxicity against human SU-DHL6 cells assessed as growth inhibition after 72 hrs by CellTiter-Glo luminescent cell viability assay; type: functional, SU-DHL-6
# Outline: (§2)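 Lymphoma cells seeded at 5000 cells/well, incubated 24 h, then exposed to compounds for 72 h. Viability read by CellTiter-Glo luminescence. GI50 from dose−response curves, mean of two or three independent experiments in triplicate.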
# [3] = Cytotoxicity against human DOHH2 cells assessed as growth inhibition after 72 hrs by CellTiter-Glo luminescent cell viability assay; type: functional, DOHH-2; outline: as §2
# [4] = system: Mus musculus; assay: Toxicity in CB17 SCID mouse xenografted with human DOHH2 cells assessed as body weight fluctuations at 10 mg/kg, iv qd administered for 14 days measured over 14 days of compound treatment; type: organism-based, DOHH-2; design: dose 10 mg/kg, route intravenous; conditions: in vivo, 336 h
# Outline: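 Female CB17/SCID mice carried subcutaneous DoHH2 xenografts (5 × 10⁶ cells injected), randomised at ~167 mm³ mean tumour volume into four groups (n = 6/group). Compound was given intravenously via the tail vein once daily for 14 consecutive days. Body weights were tracked over time throughout the study.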
# [5] = Cytotoxicity against human Pfeiffer cells assessed as growth inhibition after 72 hrs by CellTiter-Glo luminescent cell viability assay; type: functional; outline: as §2
# [6] = Plasma concentration in CB17 SCID mouse xenografted with human DOHH2 cells at 10 mg/kg, iv qd administered for 14 days measured at 2 hrs post last dose; type: ADME, organism-based, DOHH-2; design: dose 10 mg/kg, route intravenous
# Outline: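 Female CB17/SCID mice were given 5 × 10⁶ DoHH2 cells subcutaneously. When tumours averaged ~167 mm³, mice were randomised into four groups (n = 6/group). Dosing was by tail-vein injection once daily for 14 consecutive days. Plasma compound levels were determined at 2 and 24 h after the final dose.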
# [7] = biological target: T2, Epidermal growth factor receptor (Homo sapiens, UniProt P00533); conditions: 5 nM
# T2 sequence (P00533 whole entry): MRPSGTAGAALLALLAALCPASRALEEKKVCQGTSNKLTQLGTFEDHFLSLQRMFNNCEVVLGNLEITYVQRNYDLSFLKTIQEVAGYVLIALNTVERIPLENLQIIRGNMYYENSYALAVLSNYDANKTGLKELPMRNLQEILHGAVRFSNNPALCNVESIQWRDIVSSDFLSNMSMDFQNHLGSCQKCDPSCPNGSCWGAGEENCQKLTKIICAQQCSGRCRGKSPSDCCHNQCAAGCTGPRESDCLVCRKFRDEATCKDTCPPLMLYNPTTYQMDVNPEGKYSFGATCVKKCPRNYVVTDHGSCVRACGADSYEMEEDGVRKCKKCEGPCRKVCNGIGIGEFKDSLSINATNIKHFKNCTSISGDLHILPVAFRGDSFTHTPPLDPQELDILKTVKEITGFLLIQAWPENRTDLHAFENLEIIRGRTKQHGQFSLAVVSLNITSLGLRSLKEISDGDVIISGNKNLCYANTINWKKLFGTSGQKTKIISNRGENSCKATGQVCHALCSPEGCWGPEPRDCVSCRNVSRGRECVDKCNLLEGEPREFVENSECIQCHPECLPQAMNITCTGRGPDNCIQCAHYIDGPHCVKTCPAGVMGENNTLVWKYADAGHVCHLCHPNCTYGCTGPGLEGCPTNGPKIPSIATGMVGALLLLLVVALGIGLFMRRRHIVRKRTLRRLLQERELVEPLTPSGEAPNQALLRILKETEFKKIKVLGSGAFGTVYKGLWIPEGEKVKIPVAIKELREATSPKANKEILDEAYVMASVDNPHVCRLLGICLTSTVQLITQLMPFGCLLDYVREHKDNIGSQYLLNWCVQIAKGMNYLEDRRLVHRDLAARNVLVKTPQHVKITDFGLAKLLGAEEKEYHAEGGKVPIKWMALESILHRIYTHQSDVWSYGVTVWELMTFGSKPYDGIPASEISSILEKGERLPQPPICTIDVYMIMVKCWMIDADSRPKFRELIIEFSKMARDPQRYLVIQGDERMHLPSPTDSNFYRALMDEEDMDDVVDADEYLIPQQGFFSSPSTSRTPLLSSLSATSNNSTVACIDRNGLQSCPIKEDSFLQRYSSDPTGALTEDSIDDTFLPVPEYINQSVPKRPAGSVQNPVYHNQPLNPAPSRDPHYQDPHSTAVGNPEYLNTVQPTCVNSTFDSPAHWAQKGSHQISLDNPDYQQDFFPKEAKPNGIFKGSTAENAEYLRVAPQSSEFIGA
# [8] = biological target: Tyrosine-protein kinase ITK/TSK (Homo sapiens, UniProt Q08881); assay: Inhibition of Itk (unknown origin) after 1 hr by HTRF assay; outline: as §1
# [9] = system: WSU-NHL; assay: Cytotoxicity against human WSU-NHL cells assessed as growth inhibition after 72 hrs by CellTiter-Glo luminescent cell viability assay; type: functional; outline: as §2
# [10] = Half life in ICR mouse at 1 mg/kg, iv by LC-MS analysis; type: ADME, organism-based; design: dose 1 mg/kg, route intravenous; conditions: in vivo
# Outline: (§3)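 ICR mice (n = 3) given a single intravenous injection at 1 mg/kg. Blood sampled at various time points and analyzed by LC−MS to derive t1/2, CL and Vss.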
# [11] = biological target: T1, Tyrosine-protein kinase BTK; assay: Irreversible inhibition of Btk phosphorylation at Tyr551 in human Ramos cells at 1 uM incubated for 1 hr followed by compound washout with fresh media measured after 2 hrs by Western blot analysis; type: cell-based
# Outline: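 Ramos cells (5 × 10⁵) seeded overnight, treated with compound 1 h, then washed out with fresh media for 2 h. Cells stimulated with goat anti-human IgM for 3−5 min, lysed by boiling in SDS buffer, and Btk Tyr551 phosphorylation assessed by Western blot.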
# [12] = Clearance in mouse liver microsomes by LC-MS/MS analysis; type: ADME; conditions: read-out: CLH
# Outline: (§4)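 Liver microsomes incubated with compound and NADPH at 37 °C. Samples taken at several time points, centrifuged, and supernatants analyzed by LC−MS/MS. t1/2 and CL calculated by first-order kinetics. Testosterone, propranolol and clozapine served as positive controls.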
# [13] = biological target: T2, Epidermal growth factor receptor; assay: Inhibition of EGFR (unknown origin) after 1 hr by HTRF assay
# Outline: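 Commercial recombinant kinase, assayed in the HTRF KinEase format following the kit protocol. Enzyme and inhibitor were preincubated for a fixed 10 min before the reaction.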
# [14] = Half life in mouse liver microsomes by LC-MS/MS analysis; type: ADME; outline: as §4
# [15] = biological target: Tyrosine-protein kinase Tec (Homo sapiens, UniProt P42680); assay: Inhibition of Tec (unknown origin) after 1 hr by HTRF assay; outline: as §1
# [16] = biological target: Tyrosine-protein kinase JAK3 (Homo sapiens, UniProt P52333); assay: Inhibition of Jak3 (unknown origin) after 1 hr by HTRF assay; outline: as §1
# Chain of Tyrosine-protein kinase JAK3 (P52333 whole entry): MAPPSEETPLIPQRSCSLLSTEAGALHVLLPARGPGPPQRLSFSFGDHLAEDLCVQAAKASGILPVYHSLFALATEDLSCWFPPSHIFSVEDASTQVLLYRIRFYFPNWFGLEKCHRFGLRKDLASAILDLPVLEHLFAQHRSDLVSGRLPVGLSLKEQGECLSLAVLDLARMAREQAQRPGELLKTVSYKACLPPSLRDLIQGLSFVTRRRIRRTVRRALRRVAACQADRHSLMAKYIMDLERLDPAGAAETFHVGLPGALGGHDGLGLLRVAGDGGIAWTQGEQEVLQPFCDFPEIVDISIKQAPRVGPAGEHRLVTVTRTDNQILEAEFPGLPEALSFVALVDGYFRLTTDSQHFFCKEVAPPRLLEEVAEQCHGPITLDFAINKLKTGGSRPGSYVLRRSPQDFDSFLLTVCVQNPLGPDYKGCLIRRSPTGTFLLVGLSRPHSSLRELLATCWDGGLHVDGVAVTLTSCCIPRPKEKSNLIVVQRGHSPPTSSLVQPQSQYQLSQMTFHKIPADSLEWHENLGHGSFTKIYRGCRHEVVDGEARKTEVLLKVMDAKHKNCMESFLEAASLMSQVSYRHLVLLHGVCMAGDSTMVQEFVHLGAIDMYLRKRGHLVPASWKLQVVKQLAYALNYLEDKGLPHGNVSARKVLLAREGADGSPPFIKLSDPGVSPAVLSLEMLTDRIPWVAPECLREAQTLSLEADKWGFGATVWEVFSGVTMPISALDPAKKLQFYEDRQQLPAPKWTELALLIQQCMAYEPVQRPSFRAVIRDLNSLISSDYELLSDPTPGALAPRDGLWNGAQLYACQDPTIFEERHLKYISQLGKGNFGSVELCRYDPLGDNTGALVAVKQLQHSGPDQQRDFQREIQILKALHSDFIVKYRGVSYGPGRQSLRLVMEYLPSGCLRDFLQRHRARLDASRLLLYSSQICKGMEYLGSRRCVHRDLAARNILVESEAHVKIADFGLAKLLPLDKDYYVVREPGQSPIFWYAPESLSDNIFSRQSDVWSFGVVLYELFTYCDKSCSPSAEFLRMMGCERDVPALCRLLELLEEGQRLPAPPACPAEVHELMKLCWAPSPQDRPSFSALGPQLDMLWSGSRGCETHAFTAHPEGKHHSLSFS
# [17] = Volume of distribution at steady state in ICR mouse at 1 mg/kg, iv by LC-MS analysis; type: ADME, organism-based; design: dose 1 mg/kg, route intravenous; conditions: in vivo, read-out: Vdss; outline: as §3
# [18] = biological target: Receptor tyrosine-protein kinase erbB-2 (Homo sapiens, UniProt P04626); assay: Inhibition of HER2 (unknown origin) after 1 hr by HTRF assay; outline: as §1
# Chain of Receptor tyrosine-protein kinase erbB-2 (P04626 whole entry): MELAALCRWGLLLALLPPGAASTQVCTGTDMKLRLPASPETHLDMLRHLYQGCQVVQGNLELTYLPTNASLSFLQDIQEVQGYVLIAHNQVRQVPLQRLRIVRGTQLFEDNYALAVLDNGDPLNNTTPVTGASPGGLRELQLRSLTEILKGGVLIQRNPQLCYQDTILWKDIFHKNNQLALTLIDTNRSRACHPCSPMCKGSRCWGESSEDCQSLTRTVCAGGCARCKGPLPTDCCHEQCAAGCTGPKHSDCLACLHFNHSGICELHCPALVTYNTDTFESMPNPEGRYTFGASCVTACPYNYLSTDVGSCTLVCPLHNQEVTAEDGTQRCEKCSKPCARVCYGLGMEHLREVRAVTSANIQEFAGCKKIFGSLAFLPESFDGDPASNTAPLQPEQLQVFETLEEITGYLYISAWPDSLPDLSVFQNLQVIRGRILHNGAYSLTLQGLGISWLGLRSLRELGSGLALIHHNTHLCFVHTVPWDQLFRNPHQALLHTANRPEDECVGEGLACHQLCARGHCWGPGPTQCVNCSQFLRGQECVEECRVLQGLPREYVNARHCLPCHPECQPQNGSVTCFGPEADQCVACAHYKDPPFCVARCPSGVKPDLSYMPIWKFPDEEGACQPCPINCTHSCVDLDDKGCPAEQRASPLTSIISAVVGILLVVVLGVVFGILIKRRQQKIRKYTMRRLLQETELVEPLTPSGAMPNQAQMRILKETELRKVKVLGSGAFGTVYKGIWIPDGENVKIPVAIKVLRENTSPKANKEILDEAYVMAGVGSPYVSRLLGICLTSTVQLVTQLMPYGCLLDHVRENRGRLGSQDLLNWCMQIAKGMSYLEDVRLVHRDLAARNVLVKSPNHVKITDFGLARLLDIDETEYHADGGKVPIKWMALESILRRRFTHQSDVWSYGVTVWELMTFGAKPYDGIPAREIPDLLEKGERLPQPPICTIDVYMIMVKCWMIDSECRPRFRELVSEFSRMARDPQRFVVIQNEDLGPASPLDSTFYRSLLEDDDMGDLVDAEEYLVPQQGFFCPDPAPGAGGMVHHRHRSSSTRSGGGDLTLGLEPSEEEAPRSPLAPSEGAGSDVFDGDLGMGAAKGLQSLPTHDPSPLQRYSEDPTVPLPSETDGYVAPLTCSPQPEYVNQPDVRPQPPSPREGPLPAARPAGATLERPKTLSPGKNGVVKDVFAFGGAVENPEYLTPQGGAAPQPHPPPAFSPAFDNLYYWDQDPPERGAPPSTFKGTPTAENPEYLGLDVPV
# [19] = biological target: Receptor tyrosine-protein kinase erbB-4 (Homo sapiens, UniProt Q15303); assay: Inhibition of HER4 (unknown origin) after 1 hr by HTRF assay; outline: as §1
# [20] = biological target: T1, Tyrosine-protein kinase BTK; assay: Binding affinity to Btk kinase domain (387 to 659) (unknown origin) assessed as compound-protein covalent adduct formation at 1:3 protein to compound molar ratio at 4 degC after 1 hr by LC-MS analysis
# Outline: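 Btk kinase domain (residues 387−659, MW 32136) incubated with 3 equiv of compound at 4 °C for 1 h. Mass spectrometry of the intact protein checked for mass peak shift consistent with 1-to-1 protein−compound adducts.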
# [21] = system: Liver microsomes (Mus musculus); assay: Clearance in mouse liver microsomes by LC-MS/MS analysis
# [22] = Stability of the compound in FaSSIF assessed as compound remaining at 1 uM measured at 24 hrs by LC-MS analysis; type: ADME; conditions: read-out: Stability
# Outline: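 Compound solutions in FaSSIF shaken at 350 rpm at 37 °C. Samples taken at 2, 6, 10 and 24 h and quantified by LC−MS as % remaining.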
# [23] = biological target: T1, Tyrosine-protein kinase BTK; assay: Inhibition of Btk in human Ramos cells assessed as inhibition of PLC-gamma2 phosphorylation at Tyr1217 after 1 hr by Western blot analysis; type: cell-based
# [24] = Solubility of the compound in FaSSIF; type: ADME
# [25] = biological target: Cytoplasmic tyrosine-protein kinase BMX (Homo sapiens, UniProt P51813); assay: Inhibition of Bmx (unknown origin) after 1 hr by HTRF assay; outline: as §1
# [26] = biological target: Tyrosine-protein kinase TXK (Homo sapiens, UniProt P42681); assay: Inhibition of Rlk (unknown origin) after 1 hr by HTRF assay; outline: as §1
# Chain of Tyrosine-protein kinase TXK (P42681 whole entry): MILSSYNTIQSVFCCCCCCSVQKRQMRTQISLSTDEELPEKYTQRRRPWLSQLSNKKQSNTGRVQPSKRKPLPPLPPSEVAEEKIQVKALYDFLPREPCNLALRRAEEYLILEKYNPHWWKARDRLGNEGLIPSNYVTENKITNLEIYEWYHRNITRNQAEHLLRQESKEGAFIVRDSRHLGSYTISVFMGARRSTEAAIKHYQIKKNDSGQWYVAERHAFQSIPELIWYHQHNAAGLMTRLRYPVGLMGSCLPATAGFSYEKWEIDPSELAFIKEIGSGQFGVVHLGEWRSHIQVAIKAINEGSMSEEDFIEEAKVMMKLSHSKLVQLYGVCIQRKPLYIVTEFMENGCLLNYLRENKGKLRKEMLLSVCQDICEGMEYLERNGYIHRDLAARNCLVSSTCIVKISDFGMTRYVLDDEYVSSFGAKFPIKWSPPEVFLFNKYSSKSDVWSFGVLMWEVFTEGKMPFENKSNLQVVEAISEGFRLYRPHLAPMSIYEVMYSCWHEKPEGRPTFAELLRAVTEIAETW
# [27] = biological target: Tyrosine-protein kinase Blk (Homo sapiens, UniProt P51451); assay: Inhibition of Blk (unknown origin) after 1 hr by HTRF assay; outline: as §1
# [28] = Clearance in ICR mouse at 1 mg/kg, iv by LC-MS analysis; type: ADME, organism-based; design: dose 1 mg/kg, route intravenous; conditions: in vivo; outline: as §3
# [29] = biological target: T1, Tyrosine-protein kinase BTK; assay: Inhibition of Btk phosphorylation at Tyr551 in human Ramos cells after 1 hr by Western blot analysis; type: cell-based
structure (smiles),measurement,setting,value
Nc1cccc(Nc2ncc(NC(=O)c3cc(NC(=O)c4cccc(C(F)(F)F)c4)ccc3F)cn2)c1,pIC50,[1],7.33
Cc1ccc(NC(=O)c2cc(Cl)cc(C(F)(F)F)c2)cc1C(=O)Nc1cnc(Nc2cccc(N)c2)nc1,pIC50,[1],7.74
Nc1cccc(Nc2ncc(NC(=O)c3cccc(NC(=O)c4cccc(C(F)(F)F)c4)c3)cn2)c1,pIC50,[1],6.63
Cc1ccc(NC(=O)c2cccc(N(C)C)c2)cc1C(=O)Nc1cnc(Nc2cccc(N)c2)nc1,pIC50,[1],7.33
Cc1ccc(NC(=O)Nc2cccc(C(F)(F)F)c2)cc1C(=O)Nc1cnc(Nc2cccc(N)c2)nc1,pIC50,[1],7.20
C=CC(=O)Nc1cccc(Nc2ncc(NC(=O)c3cc(NC(=O)c4ccc5ccccc5c4)ccc3C)cn2)c1,pIC50,[1],7.66
Cc1ccc(NC(=O)c2cccc(C(F)(F)F)c2)cc1C(=O)Nc1cnc(Nc2cccc(C(F)(F)F)c2)nc1,pIC50,[1],6.52
Nc1cccc(Nc2ncc(NC(=O)c3cccc(C(=O)Nc4cccc(C(F)(F)F)c4)c3)cn2)c1,pIC50,[1],7.35
Cc1ccc(NC(=O)c2cccc(C(F)(F)F)c2)cc1C(=O)Nc1cnc(Nc2cccc(NC(=O)CCN(C)C)c2)nc1,pIC50,[1],7.85
Cc1ccc(NC(=O)c2cccc(C(F)(F)F)c2)cc1C(=O)Nc1cnc(N)nc1,pIC50,[1],5.47
C=CS(=O)(=O)Nc1cccc(Nc2ncc(NC(=O)c3cc(NC(=O)c4cccc(C(F)(F)F)c4)ccc3C)cn2)c1,pIC50,[1],7.80
Cc1ccc(NC(=O)C2CC2)cc1C(=O)Nc1cnc(Nc2cccc(N)c2)nc1,pIC50,[1],5.31
CCNc1ncc(NC(=O)c2cc(NC(=O)c3cccc(C(F)(F)F)c3)ccc2C)cn1,pIC50,[1],5.96
Cc1ccc(NC(=O)c2ccc(C(F)(F)F)cc2)cc1C(=O)Nc1cnc(Nc2cccc(N)c2)nc1,pIC50,[1],7.60
Cc1ccc(NC(=O)c2cccc(C(F)(F)F)c2)cc1C(=O)Nc1cnc(Nc2ccccc2)nc1,pIC50,[1],6.88
C=CC(=O)N1CCC[C@@H](n2nc(-c3ccc(Oc4ccccc4)cc3)c3c(N)ncnc32)C1 [IBRUTINIB],GI50,[2],580 nM
same,GI50,[3],410 nM
same,Activity,[4],Non-toxic
same,GI50,[5],2 nM
same,concentration at 2 h,[6],479 ng/mL
same,inhibition,[7],Active
C=CC(=O)NCC(=O)Nc1cccc(Nc2ncc(NC(=O)c3cc(NC(=O)c4cccc(C(F)(F)F)c4)ccc3C)cn2)c1,pIC50,[8],< 4.52
same,GI50,"[2]; Homo sapiens, SU-DHL-6, 72 h",43 nM
same,GI50,"[3]; Homo sapiens, DOHH-2, 72 h",40 nM
same,GI50,[9],29 nM
same,half-life,[10],36 min
same,inhibition,[11],Active
same,microsomal CLint,[12],28.1 µL/min/mg
same,pIC50,[13],8.15
same,half-life,[14],35.4 min
same,GI50,"[5]; Homo sapiens, Pfeiffer, 72 h",8 nM
same,pIC50,[15],8.20
same,pIC50,[16],5.20
same,Vd,[17],0.13 L/kg
same,pIC50,[18],8.15
same,pIC50,[19],8.48
same,pIC50,[1],> 8.36
same,Activity,[20],Active
same,CLH,[21],49.8 mL/min/kg
same,"remaining at 24 h, 1 µM",[22],99%
same,pIC50,[23],7.89
same,solubility,[24],2.23 µM
same,pIC50,[25],9.15
same,pIC50,[26],8.85
same,pIC50,[27],8.38
same,clearance,[28],11.5 mL/min/kg
same,pIC50,[29],7.89
Nc1cccc(Nc2ncc(NC(=O)c3cc(NC(=O)c4cccc(C(F)(F)F)c4)ccc3Cl)cn2)c1,pIC50,[1],7.96
Cc1ccc(NC(=O)c2ccc3ccccc3c2)cc1C(=O)Nc1cnc(Nc2cccc(N)c2)nc1,pIC50,[1],7.41
CCC(=O)Nc1ccc(C)c(C(=O)Nc2cnc(Nc3cccc(N)c3)nc2)c1,pIC50,[1],5.07
Cc1ccc(NC(=O)c2cccc(C(F)(F)F)c2)cc1C(=O)Nc1cnc(Nc2cccc(N)c2)nc1,pIC50,[1],7.85
Cc1ccc(NC(=O)c2cccc(Cl)c2)cc1C(=O)Nc1cnc(Nc2cccc(N)c2)nc1,pIC50,[1],7.70
CCC(=O)Nc1cccc(Nc2ncc(NC(=O)c3cc(NC(=O)c4cccc(C(F)(F)F)c4)ccc3C)cn2)c1,inhibition,[11],inactive
same,pIC50,[1],7.82
Cc1ccc(NC(=O)c2cccc(C(F)(F)F)c2)cc1C(=O)Nc1cnc(Nc2cccc(F)c2)nc1,pIC50,[1],7.28
Cc1ccc(NC(=O)c2cccc(C(F)(F)F)c2)cc1C(=O)Nc1cnc(Nc2cccc(NC(=O)CCl)c2)nc1,pIC50,[1],7.82
Cc1ccc(NC(=O)c2cccc(C(F)(F)F)c2)cc1C(=O)Nc1cnc(Nc2ccc(N)cc2)nc1,pIC50,[1],8.10
C=CC(=O)Nc1cccc(Nc2ncc(NC(=O)c3cc(NC(=O)c4ccc(Cl)c(C(F)(F)F)c4)ccc3C)cn2)c1,pIC50,[1],7.96
Cc1ccc(NC(=O)c2ccc(Cl)c(C(F)(F)F)c2)cc1C(=O)Nc1cnc(Nc2cccc(N)c2)nc1,pIC50,[1],8.05
C/C=C/C(=O)Nc1cccc(Nc2ncc(NC(=O)c3cc(NC(=O)c4cccc(C(F)(F)F)c4)ccc3C)cn2)c1,pIC50,[1],7.44
CCC(=O)N(C(=O)CC)c1cccc(Nc2ncc(NC(=O)c3cc(NC(=O)c4cccc(C(F)(F)F)c4)ccc3C)cn2)c1,pIC50,[1],5.85
Cc1ccc(NC(=O)c2cccc(C(F)(F)F)c2)cc1C(=O)Nc1cnc(NC2CC2)nc1,pIC50,[1],5.67
Cc1ccc(NC(=O)c2cccc(C(F)(F)F)c2)cc1C(=O)Nc1cnc(Nc2cccc(NC(=O)Cn3sc4ccccc4c3=O)c2)nc1,pIC50,[1],7.74
COc1cccc(Nc2ncc(NC(=O)c3cc(NC(=O)c4cccc(C(F)(F)F)c4)ccc3C)cn2)c1,pIC50,[1],7.28
C=CC(=O)Nc1cccc(Nc2ncc(NC(=O)c3cc(NC(=O)c4cccc(F)c4)ccc3C)cn2)c1,pIC50,[1],7.32
Cc1ccc(NC(=O)c2cccc(F)c2)cc1C(=O)Nc1cnc(Nc2cccc(N)c2)nc1,pIC50,[1],6.78
Cc1ccc(NC(=O)c2cccc(C(F)(F)F)c2)cc1C(=O)Nc1cnc(Nc2cccc(NC(=O)/C=C/CN(C)C)c2)nc1,pIC50,[1],7.82
Cc1ccc(NC(=O)/C=C/c2ccccc2)cc1C(=O)Nc1cnc(Nc2cccc(N)c2)nc1,pIC50,[1],7.62
C=CC(=O)N(C(=O)C=C)c1cccc(Nc2ncc(NC(=O)c3cc(NC(=O)c4cccc(C(F)(F)F)c4)ccc3C)cn2)c1,pIC50,[1],6.68
